Results: ChEMBL document CHEMBL3576854, “Northalrugosidine is a bisbenzyltetrahydroisoquinoline alkaloid from Thalictrum alpinum with in vivo antileishmanial activity” (J Nat Prod, 2015)

Tests used:
[1] = test system: Leishmania donovani; assay: Antileishmanial activity against transgenic DsRed2 Leishmania donovani promastigotes strain LV82 assessed as parasite killing after 72 hrs by flow cytometry; format: functional, organism-based; settings: LV82, 72 h
[2] = test system: HT-29; assay: Cytotoxicity against human HT-29 cells assessed as inhibition of cell survival after 72 hrs by sulforhodamine B assay; format: cell-based; settings: HT-29, 72 h
Method in brief: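 HT-29 cells, 9500 per well, exposed to a concentration series in triplicate for 72 h. Controls: 10% DMSO in water (negative) and paclitaxel in that carrier (positive).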

[3] = Selectivity index, ratio of IC50 for HT-29 cells to IC50 for transgenic DsRed2 Leishmania donovani promastigotes strain LV82; format: toxicity, cell-based; settings: human; read-out: Ratio IC50
Method in brief: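 Ratio of the HT-29 cytotoxicity IC50 (72 h, sulforhodamine B) to the IC50 against DsRed2 L. donovani LV 82 promastigotes (72 h at 23 °C, flow cytometry).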

[4] = test system: Leishmania donovani; assay: Antileishmanial activity against Leishmania donovani promastigotes stain LV82 infected in iv dosed BALB/c mouse assessed as parasite burden reduction in liver cells after 2 weeks of postinjection by Giemsa staining-light microscopy; format: functional, organism-based
Method in brief: (§1)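 BALB/c mice infected by tail vein with 10^7 L. donovani LV 82 amastigotes; treated iv two weeks post-infection (100 µL; 2.8, 5.6 or 11.1 mg/kg in 10% DMSO/PBS; vehicle negative control; sodium stibogluconate 70 mg/kg positive control). Sacrificed two weeks later; liver and spleen weighed, impression smears MeOH-fixed, Giemsa-stained, amastigotes counted per 1000 host nuclei by light microscopy; LDU = organ weight (g) × that count.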

[5] = test system: Leishmania donovani; assay: Antileishmanial activity against Leishmania donovani […] stain LV82 infected in iv dosed BALB/c mouse assessed as parasite burden reduction in spleen cells after 2 weeks of postinjection by Giemsa staining-light microscopy; format: functional, organism-based; method in brief: as §1
[6] = test system: Mus musculus; assay: Toxicity in BALB/c mouse at 2.8 to 70 mg/kg, iv after 2 weeks; format: organism-based; settings: in vivo, 336 h, in the assay text read “2.8 to 11.1 mg/kg” for “2.8 to 70 mg/kg”
Method in brief: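 Infected BALB/c mice (about 18 g) watched for overt toxicity over two weeks after one 100 µL iv dose in 10% DMSO/PBS: vehicle, test doses 2.8, 5.6 or 11.1 mg/kg, or sodium stibogluconate 70 mg/kg.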

| SMILES | IC50 [1] | IC50 [2] | selectivity ratio [3] | inhibition [4] | inhibition [5] | Activity [6] |
| --- | --- | --- | --- | --- | --- | --- |
| COc1ccc2cc1Oc1ccc(cc1)C[C@H]1c3cc(OC)c(OC)c(c3CCN1C)Oc1c(O)c(OC)cc3c1[C@H](C2)NCC3 | 0.28 µM | 8.2 µM | 29.3 | Dose-dependent effect | Dose-dependent effect | Non-toxic |
| COc1ccc2cc1Oc1ccc(cc1)C[C@H]1c3cc(OC)c(OC)c(c3CCN1C)Oc1c(OC)c(OC)cc3c1[C@H](C2)N(C)CC3 [THALIDASINE] | 10.1 µM | 5.5 µM | 0.5 |  |  |  |
| COc1ccc2cc1Oc1ccc(cc1)C[C@H]1c3cc(OC)c(OC)c(c3CCN1C)Oc1c(O)c(OC)cc3c1[C@H](C2)N(C)CC3 [THALRUGOSIDINE] | 1 µM | 3.6 µM | 3.6 |  |  |  |
